Bioassay records deposited in PubChem by several laboratories.
Sampled rows, rich in hits. Any-hit rate of the full collection: about 4.8%.
PAFAH2 FP inh: PAFAH2 enzyme inhibitors, primary screen, biochemical, fluorescence polarization, human. Platelet-activating factor acetylhydrolase 2, cytoplasmic (Homo sapiens), Q99487. recombinant PAFAH2, FP-rhodamine activity probe. inhibition, % at 3.39 µM. 340,000 tested, 0.99% active. AID 492956, 2010;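 active = inhibition above the mean over all tested compounds plus 3 SD, cut at about 30% in these data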;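 also: inhibitors block probe labeling of enzyme so polarization drops; 0% = enzyme with DMSO and 100% = wells lacking PAFAH2 protein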
PAFAH1B2 inh: PAFAH1B2 enzyme inhibitors, primary screen, biochemical, fluorescence polarization, human | 340,000 tested, 1.2% active | inhibition, % at 3.39 µM | AID 492953, 2010 | Platelet-activating factor acetylhydrolase IB subunit alpha2 (Homo sapiens), P68402 | recombinant PAFAH1B2, FP-rhodamine activity probe;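 active = inhibition above the mean of all tested compounds plus 3 SD, cut at about 24% in these data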;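 also: 0% = enzyme with DMSO and 100% = wells lacking PAFAH1B2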
PAFAH1B3 FP inh: PAFAH1B3 enzyme inhibitors, primary screen, biochemical, fluorescence polarization, human. AID 492972, 2010. inhibition, % at 3.39 µM. Platelet-activating factor acetylhydrolase IB subunit alpha1 (Homo sapiens), Q15102. 340,000 tested, 0.28% active. recombinant PAFAH1B3, FP-rhodamine probe;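 active = inhibition above the screen-wide average of all tested compounds plus 3 SD, cut at about 25% in these data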;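 also: 0% = enzyme with DMSO only and 100% = wells lacking PAFAH1B3 protein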
Target sequence (Q15102 whole entry, looked up): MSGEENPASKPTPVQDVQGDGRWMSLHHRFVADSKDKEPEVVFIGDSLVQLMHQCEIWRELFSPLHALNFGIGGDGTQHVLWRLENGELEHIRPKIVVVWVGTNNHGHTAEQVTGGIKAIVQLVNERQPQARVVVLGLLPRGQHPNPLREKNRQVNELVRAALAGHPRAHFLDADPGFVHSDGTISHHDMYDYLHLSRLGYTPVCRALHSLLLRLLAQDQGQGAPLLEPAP
pPAFAH FP inh: pPAFAH enzyme inhibitors, primary screen, biochemical, fluorescence polarization, human; Platelet-activating factor acetylhydrolase (Homo sapiens), Q13093; recombinant pPAFAH, FP-rhodamine probe fluorescence polarization; inhibition, % at 3.39 µM; 330,000 tested, 1.5% active; AID 463082, 2010;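 active = inhibition above the mean inhibition across the screen plus 3 SD, cut at about 25% in these data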;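 also: inhibitors block binding of the rhodamine activity-based probe so polarization drops; 0% = enzyme with DMSO and 100% = wells lacking pPAFAH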
Target sequence (Q13093 whole entry, looked up): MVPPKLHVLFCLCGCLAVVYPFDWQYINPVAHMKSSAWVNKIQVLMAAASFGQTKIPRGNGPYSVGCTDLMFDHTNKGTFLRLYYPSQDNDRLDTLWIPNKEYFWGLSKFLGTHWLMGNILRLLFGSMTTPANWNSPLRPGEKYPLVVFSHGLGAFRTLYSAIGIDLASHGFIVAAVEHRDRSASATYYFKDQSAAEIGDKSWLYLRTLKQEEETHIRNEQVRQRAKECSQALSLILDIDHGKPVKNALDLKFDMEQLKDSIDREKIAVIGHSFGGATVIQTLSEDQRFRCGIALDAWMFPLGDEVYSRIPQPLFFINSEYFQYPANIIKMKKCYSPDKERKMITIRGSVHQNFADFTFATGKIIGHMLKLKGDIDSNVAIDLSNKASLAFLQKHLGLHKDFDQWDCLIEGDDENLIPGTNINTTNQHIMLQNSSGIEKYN
UCH37 DUB inh: inhibitors of human UCH37 deubiquitinase, primary screen, biochemical, Ub-AMC cleavage, fluorescence | Ubiquitin carboxyl-terminal hydrolase isozyme L5 (Homo sapiens), Q9Y5K5 | purified proteasome/UCH37 | inhibition, % (no concentration beside the values) | 330,000 tested, 0.33% active;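 active = mean inhibition over replicate wells above about 20%, limit read from the data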;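 also: 0% = compound-free wells with enzyme and 100% = wells lacking proteasome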
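Reagent: Ub-AMC substrate; assay system: Proteasome-associated human UCH37 deubiquitinase; controls: no-proteasome and no-compound wells; read-out: % inhibition of Ub-AMC cleavage fluorescence; timing: 30 min preincubation with enzyme, 25 min cleavage at room temperature; signal: AMC fluorescence from Ub-AMC cleavage, excitation 355 nm, emission 460 nm; buffer or medium: Tris-HCl pH 7.4 plus ovalbumin, ATP-MgCl2, DTT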
NR3A LBD binder: binders of NR3A ligand-binding domain, primary screen, biophysical, differential scanning fluorimetry, uHTS; Glutamate receptor ionotropic, NMDA 3A (GRIN3A) ligand-binding domain; NR3A LBD differential scanning fluorimetry, Tm shift; 0% = protein alone, 100% = glycine-bound protein; Tm shift relative to glycine control, % at 25 µM; 340,000 tested, 2.5% active;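 active = melting temperature shift of at least 10% of the positive control shift, at one fixed dose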
Numbers without * were called inactive; . = no result shown.

SMILES	PAFAH2 FP inh	PAFAH1B2 inh	PAFAH1B3 FP inh	pPAFAH FP inh	UCH37 DUB inh	NR3A LBD binder
C[C@@H]1CN([C@@H](C)CO)C(=O)Cc2cc(NC(=O)Nc3ccc(C(F)(F)F)cc3)ccc2O[C@@H]1CN(C)S(=O)(=O)c1ccc(Cl)cc1	-84	-52	-78	-30	2	14*
Cc1cc(NC(=O)COc2cccc3cccnc23)no1	.	.	.	.	-1	.
CCN(CC)c1ccc(C=NNC(=O)CC(C)C)cc1	.	.	.	.	-191	.
O=C(/C=C/c1ccc(Cl)cc1Cl)Nc1ccncc1	-4	-2	9	-3	5	32*
CCOC(=O)c1nc(C)nc(Sc2n[nH]c(-c3cc(C(F)(F)F)cc(C(F)(F)F)c3)n2)c1C	-2	1	0	-2	3	13*
Cc1cc(C)nc(SCC(=O)NN=Cc2cc(C)n(-c3ccccc3C)c2C)n1	.	.	.	.	1	.
O=[N+]([O-])c1cccc(C=NNc2nccnc2Cl)c1	.	.	.	.	9	.
c1ccc(Nc2ncnc3c2oc2ccccc23)cc1	-1	3	0	-1	-16	-8
Fc1ccccc1C=NNc1ncnc2ccccc12	.	.	.	.	13	.
COc1cc(C=NNc2nc3ccccc3s2)ccc1O	.	.	.	.	-2	.
C/C(=N\NC(=O)c1ccc(Br)cc1)C1C(=O)c2ccccc2C1=O	16	15	29*	25*	.	14*
N#Cc1c(NC(=O)CSc2nnc(-c3ccco3)n2-c2ccccc2)sc2c1CCC2	8	3	2	13	0	-1
COc1ccc(OC)c(/C=C(\NC(=O)c2ccccc2)C(=O)NN=Cc2ccc(C)s2)c1	.	.	.	.	-32	.
O=C(c1cccs1)N1CCN(c2ncc(C(F)(F)F)cc2Cl)CC1	-1	3	1	3	3	11*
COc1ccc(Cl)cc1C(=O)Nc1ccc(NC(C)=O)cc1	5	-5	8	-2	-10	-13
CC(=O)c1ccc(NC(=O)/C=C/c2ccc(C)cc2)cc1	0	0	1	2	5	20*
Cc1cccc(Cn2cc(/C=C/[N+](=O)[O-])c3ccccc32)c1	7	0	10	7	0	-6
O=C(C=NO)NCCCN1CCOCC1	.	.	.	.	2	.
Fc1ccc2nc(Nc3nc4c(F)cc(F)cc4s3)sc2c1	-5	0	1	9	-10	34*
CC1(OC(=O)CCc2ccccc2)C(=O)C=C2C=C(C3CC3)OC=C2C1=O (centres undefined)	.	.	.	33*	.	.
Cc1ccc(Nc2nc(-c3ccc(O)c(O)c3)cs2)nc1	.	.	.	.	4	43*
Cc1ccc(S(=O)(=O)NCCC(=O)Nc2ccc(Cl)c(Cl)c2)cc1	6	29*	-4	1	3	10*
Cc1cc(C)n(-c2ccc(C(=O)Nc3cccc(S(=O)(=O)N(C)C)c3)cc2)n1	-2	3	0	1	4	3
CSc1ccc(/C=N/NC(=O)CNc2ccc3ccccc3c2)cc1	9	1	9	6	.	21*
CCOC(=O)N1CCN(S(=O)(=O)c2ccc(Cl)cc2)CC1	2	6	10	12	1	0
SMILES	PAFAH2 FP inh	PAFAH1B2 inh	PAFAH1B3 FP inh	pPAFAH FP inh	UCH37 DUB inh	NR3A LBD binder
CN=CC1=C(O)c2ccccc2C1=O	-2	1	5	4	7	0
CCN(Cc1ccccc1)c1ccc(/C=N/NS(=O)(=O)c2ccc(C)c([N+](=O)[O-])c2)cc1	1	28*	5	3	.	18*
CCOc1ccc(NS(=O)(=O)c2cc3c4c(c2)C(C)C(=O)N4CCC3)cc1 (centres undefined)	3	2	4	26*	-1	0
O=C(NCc1ccc2c(c1)OCO2)c1ccc(CS(=O)(=O)Cc2cccc(Cl)c2)o1	-3	10	5	25*	0	1
CC/C(=N\OC(=O)c1ccc(OC(C)C)cc1)c1ccc(C)cc1	9	1	0	29*	.	2
COc1ccc(OCC(O)CNC(=O)c2ccc(OC)cc2)cc1 (centres undefined)	8	-3	-5	-3	0	31*
O=C1C=CC2=C3c4cc(O)c(O)cc4CC3(O)COC2=C1O (centres undefined)	85*	19	36*	.	.	-2
CCOC(=O)c1c(C)oc2c1cc(NS(=O)(=O)c1ccc(C(=O)O)cc1)c1ccccc12	10	4	7	29*	7	-6
CCOC(=O)Cn1c(=O)oc2cc(S(=O)(=O)Nc3ccc(F)cc3)ccc21	-4	4	-2	28*	.	-4
O=C(N/N=C/C=C\c1ccccc1[N+](=O)[O-])c1cc(-c2ccccc2)nc2ccccc12	-13	4	6	-6	.	10*
COC(=O)N/N=C/c1cc(Br)ccc1O	6	3	3	4	.	1
Cc1ccc2nc(NC(=O)/C=C/c3ccc4c(c3)OCO4)sc2c1	-7	2	-14	1	-10	36*
COc1ccccc1C=NNC(=O)c1cccc(NC(=O)c2ccccc2Cl)c1	.	.	.	.	4	.
CCOC(=O)c1ccc(NC(=S)Nc2ccccc2)cc1	-1	6	13	-6	0	-11
Cc1cc(=O)n2nc(N3CCC(C(=O)NCC(C)c4ccccc4)CC3)sc2n1 (centres undefined)	0	8	12	4	2	10*
COc1cc(C=NNc2ccc(Cl)cc2)ccc1OC(=O)c1cccs1	.	.	.	.	5	.
CCn1c(CNc2cccc(C(F)(F)F)c2)n[nH]c1=S	-2	7	10	1	32*	1
COc1ccc(NS(=O)(=O)c2cc(NC(=O)Cc3c(F)cccc3Cl)ccc2OC)cc1	-3	2	4	1	2	-5
Cc1ccnc(NS(=O)(=O)c2ccc(N3C(=O)c4c(Cl)c(Cl)c(Cl)c(Cl)c4C3=O)cc2)n1	5	3	-2	1	3	28*
Cc1ccc(S(=O)(=O)N2CCC(=O)N(CCOCc3ccc(Cl)cc3)CC2)cc1	2	14	-8	32*	-1	-3
COc1ccc(C(=O)Nc2ccc(S(=O)(=O)NC(C)=O)cc2)cc1[N+](=O)[O-]	8	1	3	10	0	-2
Cc1cc2c(cc1S(=O)(=O)N1CCN(c3ccccc3)CC1)OCC(=O)N2	8	-4	-5	-5	1	4
Cc1ccc2nc(SCC(=O)N/N=C/c3ccco3)cc(C)c2c1	4	-5	8	6	.	-3
CC1CCCN(C(=O)c2ccc3c(c2NCCO)C(=O)c2ccccc2C3=O)C1 (centres undefined)	1	2	3	8	4	5
Cc1ccc(NC(=O)Cn2nnc(-c3ccccc3NC(=O)c3cccs3)n2)cc1	-62	-7	-11	4	-20	20*
